From PMC10055171 (bioRxiv, 2023)
Where “and” joins values, the source holds several entries; their conditions need not be identical. Identical values can stand only once. Where a SMILES comes first, the peptide text is derived from it. The star is where a group is joined. Cbz = O=C(OCc1ccccc1)*

How the values were obtained:
drosophila model of MSP = details: cited from earlier work
[1] = system: HeLa cells expressing TDP-4FL; test: Confocal immunofluorescence of intranuclear TDP-4FL inclusion morphology; assay type: cell-based
[2] = system: CRISPR-Cas9 knock-in HeLa cells harboring R155H VCP expressing GFP-TDP-4FL; test: Flow cytometry of GFP-TDP-4FL clearance, R155H knock-in HeLa; assay type: cell-based
[3] = system: HeLa cells expressing myc-TDP-4FL; test: Sequential extraction and immunoblot of soluble and insoluble TDP-4FL; assay type: cell-based
[4] = system: R155H/R155H mouse model of MSP; details: cited from earlier work
[5] = system: CRISPR-Cas9 knock-in HeLa cells harboring A232E VCP expressing GFP-TDP-4FL; test: Flow cytometry of GFP-TDP-4FL clearance, A232E knock-in HeLa; assay type: cell-based
[6] = system: WT HeLa cells expressing GFP-TDP-4FL; test: Flow cytometry of GFP-TDP-4FL clearance, wild-type HeLa; assay type: cell-based
[7] = system: HeLa cells expressing myc-TDP-4FL; test: Anti-myc immunoprecipitation of insoluble TDP-4FL, ubiquitin immunoblot; assay type: cell-based; details: MG132 treatment, immunoprecipitation of insoluble fraction
Summary of the method: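 Sequential extraction: RIPA, then 100,000 x g for 30 min at 4°C, then urea/thiourea/CHAPS buffer. The urea-soluble fraction was diluted in TBST containing 100 mM NEM and 5 mM EDTA and incubated overnight at 4°C with anti-c-Myc magnetic beads. Elution was in Laemmli buffer with 0.5 mM DTT, 10 min at 99°C, followed by immunoblotting with IR-dye detection.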

[8] = system: HeLa cells expressing myc-TDP-43; test: Immunofluorescence and immunoblot of myc-TDP-43 under proteasome inhibition; assay type: cell-based
Summary of the method: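 For imaging, cells were fixed in 4% paraformaldehyde, permeabilised with 0.1% Triton X-100, stained with anti-myc and DAPI, and imaged by confocal microscopy. For blots, RIPA-soluble and urea-soluble fractions were separated at 100,000 x g, and 25-40 µg protein was immunoblotted with GAPDH as loading control.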

recombinant WT VCP [9] = biological target: T1, recombinant WT VCP (Mus musculus, UniProt Q01853); test: MESG-PNP; assay type: biochemical; details: for increase in kcat: 25 μM activator compared with DMSO; for kcat (nmol Pi / nmol VCP / s) (95% CI): WT VCP with 25 μM compound
Summary of the method: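 EnzCheck (MESG-PNP) phosphate-release assay: 50 nM recombinant VCP in ATPase buffer with 2% DMSO, 25 µM compound or DMSO, and various ATP concentrations. Absorbance at 360 nm followed for >15 min at 25°C. Phosphate was quantified from an on-plate standard curve. Initial velocities came from linear fits and were fitted to Michaelis-Menten with asymmetric profile-likelihood 95% CI.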

recombinant WT VCP [10] = biological target: T1, recombinant WT VCP; assay type: biochemical; details: for maximal increase of VCP activity / Maximum % Activity (95% CI): WT VCP; for maximal increase of VCP activity: increase over baseline; for Maximum % Activity (95% CI): 50 nM VCP, 62.5 μM ATP, Kinase-Glo; for recombinant WT VCP ATPase activity (in words): luciferase-based Kinase-Glo assay
Summary of the method: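 Titration of activator concentrations against 50 nM His-tagged recombinant VCP, no cofactors, with 62.5 µM ATP. Buffer: 25 mM HEPES pH 7.5, 100 mM NaCl, 10 mM MgCl2, 2% DMSO. Incubated 1 h at 25°C, then 20 min with Kinase-Glo reagent at room temperature, read by luminescence. Fitted to a 3-parameter dose curve with profile-likelihood 95% CI; n=3 with 3 technical replicates.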

luciferase = test: Luciferase counter-screen: Kinase-Glo without recombinant VCP; assay type: biochemical; details: 62.5 μM ATP, increasing compound, no VCP
ND1L (aa1–481) VCP = ND1L (aa1–481) VCP (Homo sapiens, UniProt P55072); test: ATPase activity of truncated ND1L VCP; assay type: biochemical; details: 25 μM compound vs DMSO
VCP (E578Q) = VCP (E578Q) (Mus musculus, UniProt Q01853, E578Q); test: ATPase activity of VCP with D2 Walker B mutation; assay type: biochemical; details: 25 μM activator vs DMSO
WT VCP + Ufd1/Nploc4 = WT VCP + Ufd1/Nploc4 (Mus musculus, UniProt Q01853); test: Kinase-Glo ATPase assay of recombinant VCP with UFD1/NPLOC4 cofactors; assay type: biochemical; details: for Maximum % Activity (95% CI) / EC50: WT VCP + Ufd1/Nploc4, 50 nM each, 62.5 μM ATP; for EC50: read-out: EC50 (μM) (95% CI)
Summary of the method: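 50 nM His-tagged recombinant VCP was mixed with 50 nM co-purified UFD1/NPLOC4 complex (1:1 molar) in 25 mM HEPES pH 7.5, 100 mM NaCl, 10 mM MgCl2, 2% DMSO. Added 62.5 µM ATP and a range of activator concentrations, then incubated 1 h at 25°C. ATP remaining was read by Kinase-Glo luminescence after 20 min at room temperature. 3-parameter dose-curve fit with profile-likelihood 95% CI; n=3, 3 technical replicates.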

LD2 (aa442–806) VCP = LD2 (aa442–806) VCP (Homo sapiens, UniProt P55072); test: ATPase activity of truncated LD2 VCP; assay type: biochemical; details: 25 μM compound vs DMSO
[11] = biological target: N-ethylmaleimide-sensitive factor (NSF) (Homo sapiens, UniProt P46459); test: ATPase activity of recombinant NSF; assay type: biochemical; details: 25 μM activator, 50 nM NSF, 62.5 μM ATP
[12] = CB5083 + CHX 6 hours after 3 hours MG132
[13] = 5μM UP109 + CHX 4 hours after MG132, vs CHX only

Sequence of VCP (E578Q) (Q01853 whole entry E578Q): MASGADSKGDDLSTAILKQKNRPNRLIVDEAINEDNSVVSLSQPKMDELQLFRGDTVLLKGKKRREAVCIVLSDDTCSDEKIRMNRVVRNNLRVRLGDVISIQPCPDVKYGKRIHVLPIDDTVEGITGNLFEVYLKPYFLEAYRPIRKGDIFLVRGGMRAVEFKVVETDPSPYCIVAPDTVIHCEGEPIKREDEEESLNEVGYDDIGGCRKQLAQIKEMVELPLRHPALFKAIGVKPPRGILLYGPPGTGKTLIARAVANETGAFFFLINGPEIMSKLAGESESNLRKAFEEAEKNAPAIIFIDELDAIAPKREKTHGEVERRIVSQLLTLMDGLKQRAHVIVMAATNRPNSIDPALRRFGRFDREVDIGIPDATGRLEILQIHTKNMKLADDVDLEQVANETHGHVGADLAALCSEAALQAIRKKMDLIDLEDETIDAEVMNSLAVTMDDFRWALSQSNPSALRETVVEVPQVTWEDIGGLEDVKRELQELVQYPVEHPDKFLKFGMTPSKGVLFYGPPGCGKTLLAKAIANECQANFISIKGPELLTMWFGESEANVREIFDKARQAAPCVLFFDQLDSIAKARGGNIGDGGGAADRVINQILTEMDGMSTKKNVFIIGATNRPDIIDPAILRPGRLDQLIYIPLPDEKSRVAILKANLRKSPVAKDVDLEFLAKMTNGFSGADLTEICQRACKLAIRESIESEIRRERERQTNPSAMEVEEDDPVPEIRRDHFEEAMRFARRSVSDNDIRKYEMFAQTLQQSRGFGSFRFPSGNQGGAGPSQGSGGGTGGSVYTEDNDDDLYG
Sequence of LD2 (aa442–806) VCP (P55072 442-806): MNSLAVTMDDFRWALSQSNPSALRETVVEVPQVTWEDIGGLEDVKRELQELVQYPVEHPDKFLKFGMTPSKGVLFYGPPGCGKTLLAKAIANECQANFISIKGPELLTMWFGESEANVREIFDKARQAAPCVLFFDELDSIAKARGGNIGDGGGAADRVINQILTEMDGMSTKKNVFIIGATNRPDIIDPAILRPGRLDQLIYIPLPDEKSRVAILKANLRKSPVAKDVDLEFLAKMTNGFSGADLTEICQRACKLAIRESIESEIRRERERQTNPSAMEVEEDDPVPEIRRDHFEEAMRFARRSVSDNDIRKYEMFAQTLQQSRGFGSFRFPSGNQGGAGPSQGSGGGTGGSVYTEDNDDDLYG
Sequence of N-ethylmaleimide-sensitive factor (NSF) (P46459 whole entry): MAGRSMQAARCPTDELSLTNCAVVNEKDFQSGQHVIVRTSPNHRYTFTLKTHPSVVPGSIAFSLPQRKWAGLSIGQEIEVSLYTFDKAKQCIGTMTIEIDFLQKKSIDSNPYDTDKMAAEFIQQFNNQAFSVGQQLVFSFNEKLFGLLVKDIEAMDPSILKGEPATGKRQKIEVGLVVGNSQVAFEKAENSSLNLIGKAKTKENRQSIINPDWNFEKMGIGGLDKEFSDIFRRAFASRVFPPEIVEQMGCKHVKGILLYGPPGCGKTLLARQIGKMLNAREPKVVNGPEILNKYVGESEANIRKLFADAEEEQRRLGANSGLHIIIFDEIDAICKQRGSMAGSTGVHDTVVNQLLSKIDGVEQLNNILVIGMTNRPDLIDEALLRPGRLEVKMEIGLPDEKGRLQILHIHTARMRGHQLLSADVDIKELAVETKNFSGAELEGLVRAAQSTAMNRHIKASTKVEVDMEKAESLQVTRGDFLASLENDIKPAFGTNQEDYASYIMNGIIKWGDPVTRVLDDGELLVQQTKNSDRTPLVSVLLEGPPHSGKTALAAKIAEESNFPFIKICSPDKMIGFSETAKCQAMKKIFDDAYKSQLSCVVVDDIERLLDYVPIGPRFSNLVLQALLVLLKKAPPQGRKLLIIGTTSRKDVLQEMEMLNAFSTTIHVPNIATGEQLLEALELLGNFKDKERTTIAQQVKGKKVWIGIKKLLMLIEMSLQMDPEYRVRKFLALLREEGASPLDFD
T1 sequence (Q01853 whole entry): as the sequence (Q01853 whole entry E578Q) above, with Q578E counted along it
Sequence of WT VCP + Ufd1/Nploc4 (Q01853 whole entry): as the sequence (Q01853 whole entry E578Q) above, with Q578E counted along it
Sequence of WT VCP + Ufd1/Nploc4 (Q92890 whole entry partner): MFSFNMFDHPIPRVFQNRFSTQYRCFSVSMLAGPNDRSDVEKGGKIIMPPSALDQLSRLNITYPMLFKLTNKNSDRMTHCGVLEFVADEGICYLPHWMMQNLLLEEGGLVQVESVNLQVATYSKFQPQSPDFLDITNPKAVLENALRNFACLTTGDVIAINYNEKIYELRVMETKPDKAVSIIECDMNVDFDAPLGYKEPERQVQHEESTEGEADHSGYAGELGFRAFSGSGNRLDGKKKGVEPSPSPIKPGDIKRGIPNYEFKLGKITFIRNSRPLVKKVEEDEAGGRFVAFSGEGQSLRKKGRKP
Sequence of WT VCP + Ufd1/Nploc4 (Q8TAT6 whole entry partner): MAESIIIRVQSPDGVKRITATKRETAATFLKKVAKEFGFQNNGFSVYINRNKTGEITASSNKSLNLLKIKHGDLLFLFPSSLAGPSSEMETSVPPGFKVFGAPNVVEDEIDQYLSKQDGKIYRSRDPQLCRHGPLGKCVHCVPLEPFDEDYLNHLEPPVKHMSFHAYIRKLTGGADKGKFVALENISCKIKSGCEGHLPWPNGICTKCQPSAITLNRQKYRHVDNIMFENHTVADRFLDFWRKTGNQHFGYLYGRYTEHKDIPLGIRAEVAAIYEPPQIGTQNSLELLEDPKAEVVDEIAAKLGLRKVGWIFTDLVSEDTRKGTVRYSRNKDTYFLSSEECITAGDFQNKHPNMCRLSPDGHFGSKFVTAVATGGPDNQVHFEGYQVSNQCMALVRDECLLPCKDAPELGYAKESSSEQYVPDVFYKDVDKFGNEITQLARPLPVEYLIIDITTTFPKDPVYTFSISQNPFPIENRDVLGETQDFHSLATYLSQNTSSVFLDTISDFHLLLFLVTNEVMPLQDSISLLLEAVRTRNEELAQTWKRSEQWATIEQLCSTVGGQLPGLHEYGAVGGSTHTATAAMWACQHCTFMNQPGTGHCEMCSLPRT
Sequence of ND1L (aa1–481) VCP (P55072 1-481): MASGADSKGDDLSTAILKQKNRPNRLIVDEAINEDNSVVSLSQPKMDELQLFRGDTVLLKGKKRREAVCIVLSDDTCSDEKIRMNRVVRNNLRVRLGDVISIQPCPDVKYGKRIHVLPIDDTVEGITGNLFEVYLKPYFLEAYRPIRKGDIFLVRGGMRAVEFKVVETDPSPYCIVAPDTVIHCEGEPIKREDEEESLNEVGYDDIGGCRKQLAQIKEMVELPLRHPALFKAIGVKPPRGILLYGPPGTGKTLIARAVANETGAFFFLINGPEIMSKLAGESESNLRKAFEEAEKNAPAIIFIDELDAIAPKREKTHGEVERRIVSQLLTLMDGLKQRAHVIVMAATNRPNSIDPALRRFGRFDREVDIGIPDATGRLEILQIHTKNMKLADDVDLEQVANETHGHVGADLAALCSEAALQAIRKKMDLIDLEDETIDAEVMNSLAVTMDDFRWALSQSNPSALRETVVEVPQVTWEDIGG

SMILES	increase in kcat (recombinant WT VCP [9])	kcat (nmol Pi / nmol VCP / s) (95% CI) (recombinant WT VCP [9])	maximal increase of VCP activity (recombinant WT VCP [10]) [%]	Maximum % Activity (95% CI) (recombinant WT VCP [10])	recombinant WT VCP ATPase activity (in words) (recombinant WT VCP [10])	luciferase activity inhibition (luciferase)	ATPase activity of ND1L construct (ND1L (aa1–481) VCP)	ATPase activity of VCP E578Q (inactive D2, active D1) (VCP (E578Q))	Maximum % Activity (95% CI) (WT VCP + Ufd1/Nploc4)	EC50 (WT VCP + Ufd1/Nploc4) [µM]	ATPase activity of LD2 construct (LD2 (aa442–806) VCP)	NSF ATPase activity compared to DMSO [11]	further results
Cc1cc2c(C(N)=O)cccc2n1-c1nc2c(c(NCc3ccccc3)n1)COCC2 [CB5083]													altered mitochondrial morphology caused by VCP variants (drosophila model of MSP): reversed; TDP-4FL aggregate morphology [1, 12]: residual irregularly shaped intranuclear TDP-4FL aggregates; integrated fluorescence intensity (GFP-TDP-4FL) [2, 12]: greater integrated fluorescence intensity compared to CHX only treatment; insoluble TDP-4FL protein [3, 12]: residual amounts of insoluble TDP-4FL protein; soluble TDP-4FL protein [3, 12]: significant decrease in soluble TDP-4FL protein; markers of muscle pathology [4]: improved markers of muscle pathology; integrated fluorescence intensity (GFP-TDP-4FL) [5, 12]: greater integrated fluorescence intensity compared to CHX only treatment; integrated fluorescence intensity (GFP-TDP-4FL) ([6]; WT cells, CB5083 + CHX 6 hours after 3 hours MG132): significantly higher than CHX only treatment
CC(C)C[C@@H](C=O)NC(=O)[C@H](CC(C)C)NC(=O)[C@H](CC(C)C)NC(=O)OCc1ccccc1 [MG132] (Cbz-Leu-Leu-Leu-aldehyde)													TDP-4FL inclusion morphology ([1]; 4μM MG132, 3 or 6 hours): coalesced into larger, irregularly shaped aggregates; insoluble TDP-4FL ([3]; 4μM MG132 for 0, 3, or 6 hours): increase in insoluble TDP-4FL; soluble TDP-4FL ([3]; 4μM MG132 for 0, 3, or 6 hours): decrease in soluble TDP-4FL; ubiquitination of insoluble myc-TDP-4FL [7]: ubiquitination of TDP-4FL protein; TDP-43 nuclear morphology ([8]; 4μM MG132): formation of coarse nuclear punctae; insoluble TDP-43 protein ([8]; 4μM MG132 for 0, 3, or 6 hours): increase in insoluble TDP-43 protein; soluble TDP-43 protein ([8]; 4μM MG132 for 0, 3, or 6 hours): reduction in soluble TDP-43 protein
O=C(CSc1nc2ccccc2c(=O)n1NC(=O)c1ccccc1)c1ccc(Cl)cc1 [UP12]	about 25%	0.309 nmol Pi / nmol VCP / s and 0.309 (0.269, 0.356) nmol Pi / nmol VCP / s	39	139.0 (131.9, 149.0) %	significantly increased recombinant WT VCP ATPase activity	did not inhibit luciferase activity	only compound to increase ATPase activity	seemed to increase ATPase activity, though not significantly	124.6 (119.8, 130.2) %	0.648	significantly increased ATPase activity	No compound significantly increased ATPase activity	
COCCNC(=O)NC(=O)COC(=O)c1cc([N+](=O)[O-])ccc1Sc1nc(C)cs1 [UP109]	100%	0.489 nmol Pi / nmol VCP / s and 0.489 (0.459, 0.520) nmol Pi / nmol VCP / s	97	197.4 (189.8, 206.1) %	significantly increased recombinant WT VCP ATPase activity	did not inhibit luciferase activity	did not inhibit the ATPase activity	decreased ATPase activity, though less than UP158 and UP163 and not significantly	175.3 (164.6, 188.0) %	13.4	significantly increased ATPase activity	No compound significantly increased ATPase activity	TDP-4FL aggregate morphology ([1]; 5μM UP109 + CHX 4 hours after MG132): appeared to be smaller and in some cases revert to small anisosomes; integrated fluorescence intensity (GFP-TDP-4FL) ([2]; 5μM UP109 + CHX vs CHX only): significantly decreased integrated fluorescence intensity; insoluble TDP-4FL levels [3, 13]: significant decrease in insoluble TDP-4FL levels; soluble TDP-4FL levels [3, 13]: increase in soluble TDP-4FL levels; integrated fluorescence intensity (GFP-TDP-4FL) ([5]; 5μM UP109 + CHX vs CHX only): significantly decreased integrated fluorescence intensity; integrated fluorescence intensity (GFP-TDP-4FL) ([6]; 5μM UP109 + CHX 4 hours after 17 hours MG132, vs CHX only): significantly decreased; integrated fluorescence intensity (GFP-TDP-4FL) ([6]; 20μM UP109 + CHX 4 hours after 17 hours MG132): further reduced
Clc1ccc2[nH]c3c(N4CCC5(CC4)OCCO5)ncnc3c2c1 [UP158]	more than 50%	0.356 nmol Pi / nmol VCP / s and 0.356 (0.320, 0.396) nmol Pi / nmol VCP / s	50	150.3 (146.6, 154.3) %	significantly increased recombinant WT VCP ATPase activity	did not inhibit luciferase activity	did not inhibit the ATPase activity	significantly decreased ATPase activity	152.1 (143.2, 164.4) %	14.3	significantly increased ATPase activity	No compound significantly increased ATPase activity	
O=C(OCCN(C1=NS(=O)(=O)c2ccccc21)c1ccc(Cl)cc1)c1ccco1 [UP163]	more than 50%	0.366 nmol Pi / nmol VCP / s and 0.366 (0.335, 0.401) nmol Pi / nmol VCP / s	104	204.0 (189.2, 223.3) %	significantly increased recombinant WT VCP ATPase activity	did not inhibit luciferase activity	did not inhibit the ATPase activity	significantly decreased ATPase activity	151.8 (144.7, 160.7) %	8.9	significantly increased ATPase activity	No compound significantly increased ATPase activity	change in EC50 with UN compared to without UN (WT VCP + Ufd1/Nploc4; recombinant UN 1:1 molar ratio with VCP): no change in EC50
